Assay results: ChEMBL document CHEMBL1137432, “Characterization of the histamine H4 receptor binding site. Part 1. Synthesis and pharmacological evaluation of dibenzodiazepine derivatives” (J Med Chem, 2006)

How the values were obtained:
Histamine H4 receptor [1] = molecular target: T1, Histamine H4 receptor (Homo sapiens, UniProt Q9H3N8); test: Displacement of [3H]histamine from human histamine H4 receptor transfected in SK-N-MC cells
Histamine H4 receptor [2] = molecular target: T1, Histamine H4 receptor; test: Activity at human histamine H4 receptor transfected in SK-N-MC cells by cAMP assay; assay type: functional, cell-based
Procedure, shortened: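 Colorimetric cAMP read-out in SK-N-MC cells stably expressing the human H4 receptor together with a CRE-β-galactosidase reporter gene, used to measure functional activity.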

Histamine H4 receptor [3] = molecular target: T1, Histamine H4 receptor; test: Agonist activity at human histamine H4 receptor transfected in SK-N-MC cells; assay type: functional, cell-based
Histamine H4 receptor [4] = molecular target: T1, Histamine H4 receptor; settings: SK-N-MC, 100 nM
Histamine H4 receptor [5] = molecular target: T1, Histamine H4 receptor; settings: SK-N-MC, 300 nM
Histamine H4 receptor [6] = molecular target: T1, Histamine H4 receptor; settings: SK-N-MC, 1 uM
Histamine H1 receptor [7] = molecular target: T2, Histamine H1 receptor (Homo sapiens, UniProt P35367); test: Displacement of [3H]mepyramine from human histamine H1 receptor
Histamine H2 receptor = Histamine H2 receptor (Homo sapiens, UniProt P25021); test: Displacement of [3H]APT from human histamine H2 receptor transfected in COS7 cells; assay type: cell-based, COS-7
Histamine H3 receptor = Histamine H3 receptor (Homo sapiens, UniProt Q9Y5N1); test: Displacement of [3H]histamine from human histamine H3 receptor transfected in SK-N-MC cells; assay type: cell-based
Procedure, shortened: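 Homogenates of SK-N-MC cells stably expressing the human H3 receptor were used. Affinity was determined by radioligand displacement.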

Histamine H1 receptor [8] = molecular target: T2, Histamine H1 receptor; test: Activity at human histamine H1 receptor transfected in COS7 cells by NF-kappaB luciferase reporter assay; assay type: functional, cell-based, COS-7
Histamine H4 receptor [9] = molecular target: T1, Histamine H4 receptor; settings: SK-N-MC, 10 nM
Histamine H4 receptor [10] = molecular target: T1, Histamine H4 receptor; settings: SK-N-MC, 30 nM

T1 sequence (Q9H3N8 whole entry): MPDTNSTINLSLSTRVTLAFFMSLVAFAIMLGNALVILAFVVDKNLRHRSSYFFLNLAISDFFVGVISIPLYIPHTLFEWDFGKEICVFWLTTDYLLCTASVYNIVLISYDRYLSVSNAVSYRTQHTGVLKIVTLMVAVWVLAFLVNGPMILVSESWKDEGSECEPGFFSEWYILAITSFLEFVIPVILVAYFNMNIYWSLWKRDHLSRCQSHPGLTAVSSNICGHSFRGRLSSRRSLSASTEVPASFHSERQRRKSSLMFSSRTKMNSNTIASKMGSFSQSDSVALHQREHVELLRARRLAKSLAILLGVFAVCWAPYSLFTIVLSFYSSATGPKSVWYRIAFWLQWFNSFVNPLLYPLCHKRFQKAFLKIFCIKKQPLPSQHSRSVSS
T2 sequence (P35367 whole entry): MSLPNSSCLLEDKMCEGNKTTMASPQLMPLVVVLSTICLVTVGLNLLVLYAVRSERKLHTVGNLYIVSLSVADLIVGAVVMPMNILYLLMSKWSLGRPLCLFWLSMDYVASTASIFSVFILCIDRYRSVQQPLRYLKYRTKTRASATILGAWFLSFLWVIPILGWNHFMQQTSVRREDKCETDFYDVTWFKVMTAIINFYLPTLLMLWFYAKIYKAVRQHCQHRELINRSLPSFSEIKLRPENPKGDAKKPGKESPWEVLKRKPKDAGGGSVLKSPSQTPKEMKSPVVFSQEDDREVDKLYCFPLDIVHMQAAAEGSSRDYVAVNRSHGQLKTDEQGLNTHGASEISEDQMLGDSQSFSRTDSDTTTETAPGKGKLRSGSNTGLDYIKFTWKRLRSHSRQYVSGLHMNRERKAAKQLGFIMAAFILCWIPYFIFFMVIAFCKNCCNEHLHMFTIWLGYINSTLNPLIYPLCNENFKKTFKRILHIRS
Histamine H2 receptor, sequence (P25021 whole entry): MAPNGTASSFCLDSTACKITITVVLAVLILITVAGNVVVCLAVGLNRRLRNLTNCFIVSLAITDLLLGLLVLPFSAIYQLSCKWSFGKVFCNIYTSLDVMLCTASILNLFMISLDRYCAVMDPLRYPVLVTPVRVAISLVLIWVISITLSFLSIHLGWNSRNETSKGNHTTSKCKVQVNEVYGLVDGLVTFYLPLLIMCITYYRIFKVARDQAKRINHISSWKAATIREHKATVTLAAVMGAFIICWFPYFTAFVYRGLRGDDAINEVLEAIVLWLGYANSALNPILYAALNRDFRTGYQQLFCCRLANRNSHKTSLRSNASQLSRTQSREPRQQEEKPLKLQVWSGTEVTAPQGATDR
Histamine H3 receptor, sequence (Q9Y5N1 whole entry): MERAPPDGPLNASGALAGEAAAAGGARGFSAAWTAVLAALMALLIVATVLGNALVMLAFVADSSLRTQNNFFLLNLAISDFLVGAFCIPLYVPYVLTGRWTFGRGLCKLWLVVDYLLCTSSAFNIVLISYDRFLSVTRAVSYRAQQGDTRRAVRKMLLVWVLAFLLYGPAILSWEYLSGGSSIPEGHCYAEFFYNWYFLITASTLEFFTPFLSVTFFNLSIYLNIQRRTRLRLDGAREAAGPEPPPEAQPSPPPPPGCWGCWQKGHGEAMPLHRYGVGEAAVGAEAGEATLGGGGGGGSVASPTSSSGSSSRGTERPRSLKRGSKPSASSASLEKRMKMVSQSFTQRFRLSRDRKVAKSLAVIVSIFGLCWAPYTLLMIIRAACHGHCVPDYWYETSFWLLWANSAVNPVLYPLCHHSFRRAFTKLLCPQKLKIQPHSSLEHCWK

Row | SMILES | Ki (Histamine H4 receptor [1]) [µM] | EC50 (Histamine H4 receptor [2]) [µM] | Activity (Histamine H4 receptor [3]) | other results
1 | Cc1ccc2c(c1)Oc1ccccc1C(N1CCN(C)CC1)=N2 | 0.0794 | 0.105 | 1 | –
2 | CN1CCN(C2=Nc3ccccc3Oc3ccccc32)CC1 | 0.132 | 0.302 | 1 | –
3 | CN1CCN(C2=Nc3cc(Cl)ccc3Nc3ccccc32)CC1 | – | – | – | Bmax (Histamine H4 receptor [4]): 996 fmol/mg; Bmax (Histamine H4 receptor [5]): 899 fmol/mg; Bmax (Histamine H4 receptor [6]): 987 fmol/mg
4 | CCN1CCN(C2=Nc3cc(Cl)ccc3Oc3ccccc32)CC1 | 0.288 | – | – | –
5 | CN1CCN(C2=Nc3ccccc3Cc3ccccc32)CC1 [PERLAPINE] | 4.79 | – | – | –
6 | CN1CCN(C2=Nc3cc(Cl)ccc3N(C)c3ccccc32)CC1 | 1.41 | – | – | –
7 | CN1CCN(C2=Nc3ccc(Cl)cc3Oc3c(F)cccc32)CC1 | 0.0309 | 0.0204 | 1 | –
8 | Clc1ccc2c(c1)N=C(N1CCNCC1)c1ccccc1O2 | 0.324 | – | – | –
9 | CN1CCN(C2=Nc3cc(Cl)ccc3Oc3ccc(F)cc32)CC1 | 0.191 | 0.0813 | 1 | –
10 | CN1CCN(C2=Cc3ccccc3Oc3ccc(Cl)cc32)CC1 | > 10 | – | – | –
11 | Clc1ccc2c(c1)N=C(N1CCOCC1)c1ccccc1N2 | > 10 | – | – | –
12 | CN1CCN(C2=Nc3cc(Cl)ccc3Oc3ccccc32)CC1 [ISOLOXAPINE] | 0.0427 | 0.0282 | 1 | –
13 | CC(C)N1CCN(C2=Nc3cc(Cl)ccc3Oc3ccccc32)CC1 | 1.07 | – | – | –
14 | CN1CCN(C2=Nc3ccc(Cl)cc3Oc3cc(F)ccc32)CC1 | 0.0389 | 0.0389 | 1 | –
15 | CN1CCN(C2=Nc3ccccc3Oc3ccc(Cl)cc32)CC1 [LOXAPINE] | 4.57 | 0.219 | 0.5 | –
16 | OCCN1CCN(C2=Nc3cc(Cl)ccc3Nc3ccccc32)CC1 | 4.68 | – | – | –
17 | CN1CCN(C2=Nc3cc(Cl)ccc3Sc3ccccc32)CC1 [ISOCLOTHIAPINE] | 2.04 | – | – | –
18 | Clc1ccc2c(c1)N=C(N1CCCCC1)c1ccccc1N2 | > 10 | – | – | –
19 | CN1CCN(C2=Nc3cc(Cl)ccc3Oc3cc(Cl)ccc32)CC1 | 0.309 | 0.102 | 1 | –
20 | CN1CCN(C2=Nc3cc(Cl)ccc3Oc3c(F)cccc32)CC1 | 0.0275 | 0.0148 | 1 | –
21 | CN1CCN(C2=Nc3ccc(Cl)cc3Oc3c(Cl)cccc32)CC1 | 0.0457 | 0.0148 | 1 | –
22 | CN1CCN(C2=Nc3ccc(Cl)cc3Oc3ccccc32)CC1 | – | – | 1 | Ki (Histamine H1 receptor [7]): 0.00776 µM; Ki (Histamine H2 receptor): 8.71 µM; Ki (Histamine H3 receptor): 9.12 µM; EC50 (Histamine H1 receptor [8]): 0.00676 µM; Bmax (Histamine H4 receptor [4]): 934 fmol/mg; Bmax (Histamine H4 receptor [9]): 951 fmol/mg; Bmax (Histamine H4 receptor [10]): 934 fmol/mg
